Test results published in paper PMC9924264 (Journal of Medicinal Chemistry, 2023).

Columns and labels:
BMPR2 kinase domain [1] = target: T1, BMPR2 kinase domain (Homo sapiens, UniProt Q13873); test: BMPR2 Kinase-Glo kinase inhibition assay; format: biochemical; details: for fold loss of BMPR2 potency: compared to parent CDD-1115 (CDD-1280: relative to CDD-1281)
T1 sequence (Q13873 188-517): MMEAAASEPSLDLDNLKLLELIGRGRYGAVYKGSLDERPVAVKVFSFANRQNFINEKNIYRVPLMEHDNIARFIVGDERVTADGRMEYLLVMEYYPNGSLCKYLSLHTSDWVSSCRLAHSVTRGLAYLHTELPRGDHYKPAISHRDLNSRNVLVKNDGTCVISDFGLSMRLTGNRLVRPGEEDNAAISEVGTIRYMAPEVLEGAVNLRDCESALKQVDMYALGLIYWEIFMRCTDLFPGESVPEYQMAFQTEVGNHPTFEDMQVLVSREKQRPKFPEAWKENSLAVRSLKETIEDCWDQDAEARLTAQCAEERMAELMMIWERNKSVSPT
Summary of the method: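 Recombinant human BMPR2 kinase domain (aa188-517, C-terminal His-tag) expressed in E. coli and purified by affinity, anion-exchange and size-exclusion chromatography. Substrate-free ATPase end-point assay: 10 μM ATP, 0.02% Tween-20, kinase buffer, 30 min at 30 °C. Enzyme level optimized for linear initial velocity. Leftover ATP read by luciferase luminescence, with no-kinase controls. Kiapp from modified Morrison equation fit to normalized fractional activity, no inhibition mode assumed.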

[2] = tested on: pSMAD1/5 in human umbilical vein endothelial cells (HUVECs); test: pSMAD1/5 Western blot, BMP9-stimulated HUVECs; format: cell-based; details: 25 μM, 30 min pretreatment, 0.5 ng/mL BMP9 15 min
Summary of the method: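 HUVECs, about 3 × 10^5 per well, starved overnight in Kaighn's F-12 with 0.5% FBS and 30 μg/mL endothelial cell growth supplement. Pretreated with inhibitors for 30 min, then given 0.5 ng/mL BMP9 for 15 min. Lysed with protease and phosphatase inhibitors. SDS-PAGE immunoblot for pSMAD1/5, SMAD1, SMAD5 and GAPDH, with densitometry. n = 3 biological replicates; one-way ANOVA with Tukey post hoc test.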

BMPR2 kinase domain [3] = target: T1, BMPR2 kinase domain; test: Thermal shift assay; format: binding; details: 50 μM compound; BMPR2 alone Tm 52.1 °C
Summary of the method: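 Purified BMPR2 kinase domain (1 μg) in 50 mM Tris–HCl pH 7.5, 150 mM NaCl with 50 μM test compound and 5× SYPRO Orange. Heated 20 to 95 °C, fluorescence read every 10 s. Tm taken from the unfolding curve; three technical replicates averaged.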

ACVRL1 (ALK1) = ACVRL1 (ALK1) (Homo sapiens, UniProt P37023); test: ThermoFisher SelectScreen LanthaScreen assay; format: binding; details: ALK1, text
ACVR1 (ALK2) = target: T2, ACVR1 (ALK2) (Homo sapiens, UniProt Q04771); test: ThermoFisher SelectScreen LanthaScreen assay; format: binding; details: ALK2, text
T2 sequence (Q04771 21-509): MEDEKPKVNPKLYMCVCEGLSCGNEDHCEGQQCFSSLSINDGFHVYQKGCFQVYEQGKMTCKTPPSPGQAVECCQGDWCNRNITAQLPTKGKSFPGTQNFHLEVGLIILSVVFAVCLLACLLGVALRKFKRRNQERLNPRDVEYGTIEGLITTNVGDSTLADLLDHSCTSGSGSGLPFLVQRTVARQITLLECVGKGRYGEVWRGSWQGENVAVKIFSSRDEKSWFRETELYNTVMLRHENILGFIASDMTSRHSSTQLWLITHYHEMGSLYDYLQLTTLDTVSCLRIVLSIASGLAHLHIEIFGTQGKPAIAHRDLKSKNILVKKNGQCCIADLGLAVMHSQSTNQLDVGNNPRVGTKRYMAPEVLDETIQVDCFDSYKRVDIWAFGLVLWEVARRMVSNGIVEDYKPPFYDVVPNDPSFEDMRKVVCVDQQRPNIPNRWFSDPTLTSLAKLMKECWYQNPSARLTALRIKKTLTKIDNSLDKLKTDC

BMPR1A (ALK3) = BMPR1A (ALK3) (Homo sapiens, UniProt P36894); test: ThermoFisher SelectScreen LanthaScreen assay; format: binding
BMPR1A (ALK3), sequence (P36894 24-532): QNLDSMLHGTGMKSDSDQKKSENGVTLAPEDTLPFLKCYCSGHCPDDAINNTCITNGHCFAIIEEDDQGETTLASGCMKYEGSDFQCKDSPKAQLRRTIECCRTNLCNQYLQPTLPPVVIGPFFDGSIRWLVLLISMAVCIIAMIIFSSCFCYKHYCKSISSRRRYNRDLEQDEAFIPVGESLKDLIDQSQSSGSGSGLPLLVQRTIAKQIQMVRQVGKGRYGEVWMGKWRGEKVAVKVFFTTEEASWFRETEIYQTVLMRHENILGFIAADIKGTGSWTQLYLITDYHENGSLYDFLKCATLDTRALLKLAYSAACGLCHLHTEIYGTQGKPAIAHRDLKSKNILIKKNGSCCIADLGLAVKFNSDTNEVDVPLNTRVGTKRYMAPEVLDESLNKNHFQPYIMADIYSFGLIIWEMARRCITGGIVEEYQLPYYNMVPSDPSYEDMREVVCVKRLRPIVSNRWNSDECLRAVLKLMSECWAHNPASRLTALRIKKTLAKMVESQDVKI

ACVR1B (ALK4) = target: T3, ACVR1B (ALK4) (Homo sapiens, UniProt P36896); test: ThermoFisher SelectScreen Z’-LYTE assay; format: biochemical; details: N/A = not active
T3 sequence (P36896 24-505): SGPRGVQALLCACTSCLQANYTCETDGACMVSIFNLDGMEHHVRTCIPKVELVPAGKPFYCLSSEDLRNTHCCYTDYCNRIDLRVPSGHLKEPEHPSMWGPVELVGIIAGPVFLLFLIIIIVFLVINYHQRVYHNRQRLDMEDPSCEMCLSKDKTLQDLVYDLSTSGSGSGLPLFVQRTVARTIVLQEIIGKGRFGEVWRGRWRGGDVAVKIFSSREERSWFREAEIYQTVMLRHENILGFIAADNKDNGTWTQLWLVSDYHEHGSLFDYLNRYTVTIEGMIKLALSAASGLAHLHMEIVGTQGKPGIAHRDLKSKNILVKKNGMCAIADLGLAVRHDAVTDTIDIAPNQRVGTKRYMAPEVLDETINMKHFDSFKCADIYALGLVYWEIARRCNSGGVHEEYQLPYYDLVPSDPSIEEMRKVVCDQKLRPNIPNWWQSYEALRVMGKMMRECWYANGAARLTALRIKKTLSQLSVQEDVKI

TGFBR1 (ALK5) = target: T4, TGFBR1 (ALK5) (Homo sapiens, UniProt P36897); test: ThermoFisher SelectScreen LanthaScreen assay; format: binding
T4 sequence (P36897 34-503): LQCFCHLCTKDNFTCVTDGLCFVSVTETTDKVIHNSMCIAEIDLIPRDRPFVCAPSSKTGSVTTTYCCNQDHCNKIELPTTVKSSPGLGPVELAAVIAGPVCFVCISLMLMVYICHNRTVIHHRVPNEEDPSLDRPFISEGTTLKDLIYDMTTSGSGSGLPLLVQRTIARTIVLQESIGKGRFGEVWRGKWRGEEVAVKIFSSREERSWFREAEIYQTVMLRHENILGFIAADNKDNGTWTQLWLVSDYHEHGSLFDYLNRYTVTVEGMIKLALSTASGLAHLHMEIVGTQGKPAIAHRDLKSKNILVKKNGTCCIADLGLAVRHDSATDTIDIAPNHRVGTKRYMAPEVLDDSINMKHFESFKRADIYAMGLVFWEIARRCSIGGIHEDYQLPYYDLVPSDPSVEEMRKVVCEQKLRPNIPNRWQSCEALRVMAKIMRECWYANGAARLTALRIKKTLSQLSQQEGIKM

BMPR1B (ALK6) = BMPR1B (ALK6) (Homo sapiens, UniProt O00238); test: ThermoFisher SelectScreen LanthaScreen assay; format: binding
BMPR1B (ALK6), sequence (O00238 14-502): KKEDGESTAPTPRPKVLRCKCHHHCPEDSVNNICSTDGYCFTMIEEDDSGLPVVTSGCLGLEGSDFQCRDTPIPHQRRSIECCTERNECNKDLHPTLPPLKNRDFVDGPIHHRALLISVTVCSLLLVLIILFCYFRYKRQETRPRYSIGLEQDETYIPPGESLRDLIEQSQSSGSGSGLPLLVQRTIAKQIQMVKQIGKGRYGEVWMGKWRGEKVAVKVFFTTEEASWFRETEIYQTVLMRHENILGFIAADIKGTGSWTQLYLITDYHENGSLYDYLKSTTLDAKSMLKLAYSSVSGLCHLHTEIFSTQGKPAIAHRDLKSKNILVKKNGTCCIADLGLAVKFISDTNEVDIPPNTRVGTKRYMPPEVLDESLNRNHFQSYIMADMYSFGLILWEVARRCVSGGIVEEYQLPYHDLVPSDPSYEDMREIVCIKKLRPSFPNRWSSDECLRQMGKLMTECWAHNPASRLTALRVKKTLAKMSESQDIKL

TGFBR2 = TGFBR2 (Homo sapiens, UniProt P37173); test: ThermoFisher SelectScreen LanthaScreen assay; format: binding
TGFBR2, sequence (P37173 23-567): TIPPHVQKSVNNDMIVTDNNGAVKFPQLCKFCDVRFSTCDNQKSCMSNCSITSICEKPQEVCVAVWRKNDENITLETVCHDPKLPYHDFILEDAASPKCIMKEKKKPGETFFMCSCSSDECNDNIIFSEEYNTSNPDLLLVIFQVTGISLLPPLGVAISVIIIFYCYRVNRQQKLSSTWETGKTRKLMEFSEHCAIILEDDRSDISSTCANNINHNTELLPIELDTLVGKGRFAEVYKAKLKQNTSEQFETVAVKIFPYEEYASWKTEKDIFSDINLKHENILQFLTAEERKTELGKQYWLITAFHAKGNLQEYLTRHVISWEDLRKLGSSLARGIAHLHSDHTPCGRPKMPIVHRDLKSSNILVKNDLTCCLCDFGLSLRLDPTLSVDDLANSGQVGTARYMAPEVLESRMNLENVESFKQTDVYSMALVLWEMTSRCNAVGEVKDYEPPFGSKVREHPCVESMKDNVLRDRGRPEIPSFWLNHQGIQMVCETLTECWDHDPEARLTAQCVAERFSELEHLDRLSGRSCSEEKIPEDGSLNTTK

ACVR2A = ACVR2A (Homo sapiens, UniProt P27037); test: ThermoFisher SelectScreen LanthaScreen assay; format: binding; details: N/A = not active
ACVR2A, sequence (P27037 20-513): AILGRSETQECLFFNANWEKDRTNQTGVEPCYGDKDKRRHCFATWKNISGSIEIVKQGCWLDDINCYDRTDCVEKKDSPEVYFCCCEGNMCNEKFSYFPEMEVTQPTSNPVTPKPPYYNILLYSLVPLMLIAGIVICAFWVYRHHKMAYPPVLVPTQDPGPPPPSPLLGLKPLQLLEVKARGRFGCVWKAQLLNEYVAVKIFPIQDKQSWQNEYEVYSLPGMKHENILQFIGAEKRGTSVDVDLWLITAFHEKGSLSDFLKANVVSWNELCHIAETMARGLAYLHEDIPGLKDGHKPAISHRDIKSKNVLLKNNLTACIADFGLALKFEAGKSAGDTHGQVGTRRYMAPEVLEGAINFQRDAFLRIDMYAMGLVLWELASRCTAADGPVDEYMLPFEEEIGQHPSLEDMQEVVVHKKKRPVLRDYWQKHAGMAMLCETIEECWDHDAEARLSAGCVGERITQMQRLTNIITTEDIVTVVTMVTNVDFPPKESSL
Summary of the method: (§1)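 Outsourced kinase profiling in TR-FRET binding format, measuring displacement of a tight-binding tracer from the kinase by test compound. IC50 reported.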

ACVR2B = ACVR2B (Homo sapiens, UniProt Q13705); test: ThermoFisher SelectScreen LanthaScreen assay; format: binding; details: N/A = not active
ACVR2B, sequence (Q13705 19-512): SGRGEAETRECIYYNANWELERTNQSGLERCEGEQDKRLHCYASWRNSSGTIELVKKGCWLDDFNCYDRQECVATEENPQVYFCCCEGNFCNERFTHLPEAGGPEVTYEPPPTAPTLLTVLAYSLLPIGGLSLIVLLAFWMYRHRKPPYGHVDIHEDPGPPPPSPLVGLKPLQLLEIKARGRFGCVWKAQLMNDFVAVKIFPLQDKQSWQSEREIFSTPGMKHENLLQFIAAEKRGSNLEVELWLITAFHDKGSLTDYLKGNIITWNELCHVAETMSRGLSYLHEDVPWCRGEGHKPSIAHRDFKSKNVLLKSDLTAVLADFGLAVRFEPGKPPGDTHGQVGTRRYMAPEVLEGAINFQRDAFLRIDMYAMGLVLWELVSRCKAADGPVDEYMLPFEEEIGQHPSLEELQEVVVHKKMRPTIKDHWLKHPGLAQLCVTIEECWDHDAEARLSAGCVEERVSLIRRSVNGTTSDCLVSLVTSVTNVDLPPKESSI
Summary of the method: as §1

WNK1 = WNK1 (Homo sapiens, UniProt Q9H4A3); test: ThermoFisher Kd Elect screening; format: binding
WNK1, sequence (Q9H4A3 whole entry): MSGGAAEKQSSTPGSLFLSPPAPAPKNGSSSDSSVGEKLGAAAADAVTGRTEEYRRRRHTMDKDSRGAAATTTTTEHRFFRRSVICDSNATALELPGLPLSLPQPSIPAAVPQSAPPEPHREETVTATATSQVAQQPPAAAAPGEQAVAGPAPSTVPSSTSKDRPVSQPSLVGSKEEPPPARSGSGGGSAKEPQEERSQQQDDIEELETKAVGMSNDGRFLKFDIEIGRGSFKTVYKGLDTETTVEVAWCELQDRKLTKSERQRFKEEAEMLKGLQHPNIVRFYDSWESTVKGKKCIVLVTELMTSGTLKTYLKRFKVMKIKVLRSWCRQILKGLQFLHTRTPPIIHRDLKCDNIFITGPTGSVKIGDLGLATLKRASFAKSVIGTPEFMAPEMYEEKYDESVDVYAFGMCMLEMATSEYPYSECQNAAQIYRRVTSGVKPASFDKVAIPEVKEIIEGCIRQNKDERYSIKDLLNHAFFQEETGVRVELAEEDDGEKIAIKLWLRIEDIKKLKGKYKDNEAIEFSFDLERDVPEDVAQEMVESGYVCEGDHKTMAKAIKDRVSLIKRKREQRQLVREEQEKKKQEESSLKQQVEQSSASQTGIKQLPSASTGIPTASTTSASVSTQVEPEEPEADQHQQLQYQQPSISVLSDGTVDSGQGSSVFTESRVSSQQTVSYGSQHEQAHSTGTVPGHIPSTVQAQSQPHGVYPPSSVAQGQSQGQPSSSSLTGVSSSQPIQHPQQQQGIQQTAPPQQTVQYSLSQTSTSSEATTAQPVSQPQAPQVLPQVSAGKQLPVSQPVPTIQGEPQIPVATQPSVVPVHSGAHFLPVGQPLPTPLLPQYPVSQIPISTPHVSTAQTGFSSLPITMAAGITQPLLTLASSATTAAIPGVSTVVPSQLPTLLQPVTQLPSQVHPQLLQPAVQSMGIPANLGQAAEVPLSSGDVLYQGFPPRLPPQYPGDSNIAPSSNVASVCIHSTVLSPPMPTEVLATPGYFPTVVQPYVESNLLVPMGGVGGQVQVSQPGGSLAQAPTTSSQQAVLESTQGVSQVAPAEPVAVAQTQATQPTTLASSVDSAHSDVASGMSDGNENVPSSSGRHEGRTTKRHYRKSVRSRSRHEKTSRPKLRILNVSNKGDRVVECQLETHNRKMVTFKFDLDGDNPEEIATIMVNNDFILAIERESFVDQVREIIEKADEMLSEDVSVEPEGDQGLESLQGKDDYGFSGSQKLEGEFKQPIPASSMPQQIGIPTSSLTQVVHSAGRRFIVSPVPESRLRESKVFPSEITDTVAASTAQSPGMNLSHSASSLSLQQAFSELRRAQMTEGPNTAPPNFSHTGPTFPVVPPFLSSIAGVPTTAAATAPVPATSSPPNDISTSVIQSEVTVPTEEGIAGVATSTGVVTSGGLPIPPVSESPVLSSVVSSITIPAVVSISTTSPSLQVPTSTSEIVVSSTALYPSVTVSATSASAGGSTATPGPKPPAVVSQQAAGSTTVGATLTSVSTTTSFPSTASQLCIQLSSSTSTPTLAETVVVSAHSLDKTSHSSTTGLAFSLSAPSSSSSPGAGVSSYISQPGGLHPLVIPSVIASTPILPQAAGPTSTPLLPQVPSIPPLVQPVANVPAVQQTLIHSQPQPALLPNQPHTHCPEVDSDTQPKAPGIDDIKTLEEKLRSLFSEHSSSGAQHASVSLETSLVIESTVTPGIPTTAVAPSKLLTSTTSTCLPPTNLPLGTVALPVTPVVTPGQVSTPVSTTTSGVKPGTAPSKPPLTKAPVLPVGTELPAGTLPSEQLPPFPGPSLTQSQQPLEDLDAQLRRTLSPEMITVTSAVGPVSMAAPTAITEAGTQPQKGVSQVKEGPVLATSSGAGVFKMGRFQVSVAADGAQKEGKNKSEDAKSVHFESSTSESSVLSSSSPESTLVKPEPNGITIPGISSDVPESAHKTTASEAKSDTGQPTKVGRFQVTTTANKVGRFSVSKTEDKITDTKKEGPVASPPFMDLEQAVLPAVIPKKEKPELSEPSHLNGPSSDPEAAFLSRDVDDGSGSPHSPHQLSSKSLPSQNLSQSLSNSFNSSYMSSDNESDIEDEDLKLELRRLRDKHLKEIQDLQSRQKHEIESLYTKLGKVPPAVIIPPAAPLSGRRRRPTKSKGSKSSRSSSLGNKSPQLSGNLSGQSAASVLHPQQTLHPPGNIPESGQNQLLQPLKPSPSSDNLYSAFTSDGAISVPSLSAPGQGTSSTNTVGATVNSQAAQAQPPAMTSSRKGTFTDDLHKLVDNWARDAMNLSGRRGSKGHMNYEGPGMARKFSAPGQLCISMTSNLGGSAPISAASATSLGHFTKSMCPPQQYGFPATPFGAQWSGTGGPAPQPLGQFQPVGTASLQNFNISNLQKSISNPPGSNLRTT

WNK2 = WNK2 (Homo sapiens, UniProt Q9Y3S1); test: ThermoFisher Kd Elect screening; format: binding

For COc1cnc(Nc2cccc(S(N)(=O)=O)c2)nc1N1CCN(c2ccccc2)CC1 [CDD-1496, 3-((5-Methoxy-4-(4-phenylpiperazin-1-yl)pyrimidin-2-yl)amino)benzenesulfonamide], the “fold drop in BMPR2 potency” value (BMPR2 kinase domain [1]; compared to parent CDD-1431) was 2 fold and the “phosphorylation of SMAD1/5 (pSMAD1/5)” value [2] was “significantly decreased”.

With CNC(=O)c1ccc2nc(-c3ccc4cnccc4c3)n([C@@H]3CC[C@@H](C(=O)NC)C3)c2c1 [CDD-1282, 2-(Isoquinolin-6-yl)-N-methyl-1-((1R,3R)-3-(methylcarbamoyl)cyclopentyl)-1H-benzo[d]imidazole-6-carboxamide] the “fold loss of BMPR2 potency” value (BMPR2 kinase domain [1]) was “complete loss of potency”.

With CNC(=O)[C@@H]1CC[C@@H](n2c(-c3cc(Cl)cc(Cl)c3)nc3ccc(C(=O)NCc4cccc(C(N)=O)c4)cc32)C1 [CDD-1285, N-(3-Carbamoylbenzyl)-2-(3,5-dichlorophenyl)-1-((1R,3R)-3-(methylcarba-moyl)cyclopentyl)-1H-benzo[d]imidazole-6-carboxamide] the “fold loss of BMPR2 potency” value (BMPR2 kinase domain [1]) was 160 fold.

With CCOc1cnc(Nc2cccc(S(N)(=O)=O)c2)nc1N1CCN(c2ccccc2)C(=O)C1 [CDD-1703, 3-((5-Ethoxy-4-(3-oxo-4-phenylpiperazin-1-yl)pyrimidin-2-yl)amino)benzenesulfonamide] the “fold improved BMPR2 potency” value (BMPR2 kinase domain [1]; compared to parent CDD-1431) was 4 fold.

COc1cnc(Nc2cccc(S(N)(=O)=O)c2)nc1N1CCNCC1 [CDD-1497, 3-((5-Methoxy-4-(piperazin-1-yl)pyrimidin-2-yl)amino)benzenesulfonamide] was tested, and the “fold drop in BMPR2 potency” value (BMPR2 kinase domain [1]; compared to parent CDD-1431) was 12 fold.

For CNC(=O)CCc1ccc(C(=O)NCc2cccc(N3CCN(c4nc(Nc5cccc(S(N)(=O)=O)c5)ncc4OC)CC3)c2)cc1 [CDD-1431, N-(3-(4-(5-Methoxy-2-((3-sulfamoylphenyl)amino)pyrimidin-4-yl)piperazin-1-yl)benzyl)-4-(3-(methylamino)-3-oxopropyl)benzamide], the “melting temperature (Tm)” value (BMPR2 kinase domain [3]) was 66.0 °C.

In the case of CNC(=O)[C@@H]1CC[C@@H](n2c(-c3ccc4cnccc4c3)nc3ccc(C(=O)NCc4ccccc4)cc32)C1 [CDD-1283, N-Benzyl-2-(isoquinolin-6-yl)-1-((1R,3R)-3-(methylcarbamoyl)cyclopentyl)-1H-benzo[d]imidazole-6-carboxamide], the “fold loss of BMPR2 potency” value (BMPR2 kinase domain [1]) is reported as 6.2 fold.

In the case of CNC(=O)[C@@H]1CC[C@@H](n2c(-c3ccc4cnccc4c3)nc3ccc(C(=O)NCc4cccc(C(N)=O)c4)cc32)C1 [CDD-1115, N-(3-Carbamoylbenzyl)-2-(isoquinolin-6-yl)-1-((1R,3R)-3-(methylcarbamoyl)cyclopentyl)-1H-benzo[d]imidazole-6-carboxamide], the “melting temperature (Tm)” value (BMPR2 kinase domain [3]) is reported as 67.8 °C, the “selectivity over BMPR2” value (ACVRL1 (ALK1)) is reported as greater than 100 fold and the “selectivity over BMPR2” value (ACVR1 (ALK2)) is reported as greater than 100 fold. The “selectivity over BMPR2” value (BMPR1A (ALK3); ALK3, text) was greater than 555 fold, the selectivity (BMPR1A (ALK3); ALK3 vs BMPR2) was greater than 555× and the IC50 (ACVR1B (ALK4)) was “inactive”. For the same compound, the “selectivity over BMPR2” value (TGFBR1 (ALK5); ALK5, text) was greater than 555 fold, the selectivity (TGFBR1 (ALK5); ALK5 vs BMPR2) was greater than 555× and the “selectivity over BMPR2” value (BMPR1B (ALK6); ALK6, text) was greater than 555 fold. The selectivity (BMPR1B (ALK6); ALK6 vs BMPR2) was greater than 555×, the IC50 (TGFBR2) was greater than 1 µM and the “selectivity over BMPR2” value (TGFBR2; TGFBR2, text) was greater than 555 fold. The selectivity (TGFBR2; TGFBR2 vs BMPR2) was greater than 555×, the IC50 (ACVR2A) was “inactive” and the IC50 (ACVR2B) was “inactive”.

In the case of Cn1c(-c2ccc3cnccc3c2)nc2ccc(C(=O)NCc3cccc(C(N)=O)c3)cc21 [CDD-1280, N-(3-Carbamoylbenzyl)-2-(isoquinolin-6-yl)-1-methyl-1H-benzo[d]imidazole-6-carboxamide], the “fold loss of BMPR2 potency” value (BMPR2 kinase domain [1]) is reported as 2.7 fold.

For CNC(=O)[C@@H]1CC[C@@H](n2c(-c3cccc(Cl)c3)nc3ccc(C(=O)NCc4cccc(C(N)=O)c4)cc32)C1 [CDD-1284, N-(3-Carbamoylbenzyl)-2-(3-chlorophenyl)-1-((1R,3R)-3-(methylcarbamoyl)cyclopentyl)-1H-benzo[d]imidazole-6-carboxamide], the “fold loss of BMPR2 potency” value (BMPR2 kinase domain [1]) was 160 fold.

COc1cnc(Nc2cccc(S(N)(=O)=O)c2)nc1N1CCN(c2ccccc2)C(=O)C1 [CDD-1653, 3-((5-Methoxy-4-(3-oxo-4-phenylpiperazin-1-yl)pyrimidin-2-yl)amino)benzenesulfonamide] was tested, and the “phosphorylation of SMAD1/5 (pSMAD1/5)” value [2] was “significantly decreased”, the Kd (WNK1) was greater than 3 µM and the Kd (WNK2) was greater than 3 µM.
